M4 antag – antagonists of human muscarinic M4 receptor (CHRM4) | P08173 | CHO-hM4 cells, ACh EC80, Fluo-8 calcium fluorescence | inhibition, % at 3 µM | 360,000 tested, 0.73% active | AID 624125;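 active = inhibition above its plate's cutoff, the mean inhibition of sample wells plus 3 SD, cut at about 27% in these data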;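 note: 0% = acetylcholine EC80 with DMSO and 100% = DMSO without agonist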
CHRM4 PAM – positive allosteric modulators of human muscarinic M4 receptor | AID 624126 | 360,000 tested, 0.4% active | P08173 | activation, % at 3 µM | CHO-K1 hM4/Gqi5, Fluo-8 calcium fluorescence, ACh EC20; 0% = ACh EC20, 100% = maximal ACh;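 active = activation above its plate's cutoff, the mean activation of sample wells plus 3 SD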
CHRM4 agonist – CHRM4 agonism in calcium assay | CHO-K1 hM4/Gqi5, Fluo-8 calcium fluorescence; vehicle 0%, full acetylcholine response 100% | activation, % at 3 µM | 360,000 tested, 0.14% active | P08173;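 active = activation above the run mean over all test wells plus 3 SD, cut at about 32% in these data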;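 note: peak over basal fluorescence ratio per well then scaled between controls; 0% = DMSO wells and 100% = acetylcholine at EC100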
M5 PAM – CHRM5 positive allosteric modulation; P08912; CHO-K1 hM5, Fluo-8 calcium, ACh EC20 PAM; 0% = ACh EC20, 100% = ACh EC100; activation, % at 3 µM; 360,000 tested, 0.3% active;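 active = activation above the run cutoff, the mean activation of all test compounds plus 3 SD, cut at about 18% in these data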
Target sequence (P08912 whole entry, looked up): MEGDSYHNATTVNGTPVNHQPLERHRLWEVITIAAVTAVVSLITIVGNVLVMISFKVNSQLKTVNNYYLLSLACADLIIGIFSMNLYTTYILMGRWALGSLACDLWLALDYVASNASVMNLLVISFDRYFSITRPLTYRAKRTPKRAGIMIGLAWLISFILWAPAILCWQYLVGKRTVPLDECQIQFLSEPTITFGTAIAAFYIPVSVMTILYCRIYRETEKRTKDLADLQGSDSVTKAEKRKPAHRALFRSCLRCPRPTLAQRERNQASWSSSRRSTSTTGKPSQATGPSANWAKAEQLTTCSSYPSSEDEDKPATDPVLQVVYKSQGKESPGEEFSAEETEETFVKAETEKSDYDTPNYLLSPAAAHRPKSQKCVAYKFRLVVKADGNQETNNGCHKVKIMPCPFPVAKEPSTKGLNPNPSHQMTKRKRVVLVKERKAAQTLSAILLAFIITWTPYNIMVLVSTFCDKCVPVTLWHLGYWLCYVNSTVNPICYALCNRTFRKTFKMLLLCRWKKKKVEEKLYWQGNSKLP
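system = human M5 receptor in CHO-K1 cells | reagent = EC20 acetylcholine as agonist stimulus | compound dosing = single-point, 3 µM nominal | incubation = Fluo-8 loading 80 min at 37 °C plus 30 min room temperature | detection = Fluo-8 calcium dye fluorescence, kinetic read | benchmarks = low control EC20 acetylcholine (0%), high control EC100 acetylcholine (100%)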
CHRM5 antagonist – antagonists of human muscarinic M5 receptor (CHRM5); P08912; CHO-hM5 cells, Fluo-8 calcium fluorescence, ACh EC80; inhibition, % at 3 µM; 360,000 tested, 0.59% active; AID 624040;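 active = inhibition above a per-plate cutoff, the mean of that plate's test compounds plus 3 SD, cut at about 27% in these data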;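 note: 0% = acetylcholine EC80 with DMSO and 100% = DMSO without agonist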
M5 ag – agonists of human muscarinic M5 receptor (CHRM5) | 360,000 tested, 0.19% active | activation, % at 3 µM | AID 624037 | P08912 | CHO-K1 hM5 cells, Fluo-8 calcium fluorescence; 0% DMSO wells, 100% maximal acetylcholine response;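 active = activation above the run's mean over test compounds plus 3 SD, cut at about 23% in these data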;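 note: signal is peak over basal fluorescence ratio across the kinetic read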
* = called active by the depositor. In the library only some 1.8% were active in any assay of this set; here they are far more common.

SMILES	M4 antag	CHRM4 PAM	CHRM4 agonist	M5 PAM	CHRM5 antagonist	M5 ag
COC1CCCN(C(=O)c2cccc(OC3CCN(S(C)(=O)=O)CC3)c2)C1 (configuration not stated)	13	-1	1	-8	21	-5
CCc1c(N)nc(N)nc1Nc1ccc(C)c(C)c1	-17	7	4	-12	4	2
Cc1ccc(CCNC(=O)C2CCC(=O)N(CC3CCCCC3)C2)cc1 (configuration not stated)	-19	11	2	-2	-6	-1
COc1cc(/C=C2\SC(=S)N(NC(=O)c3cccc(O)c3)C2=O)ccc1O	12	-14	36*	-9	9	10
Nc1ncnc(Nc2ccc(F)c(Cl)c2)n1	0	12*	1	12	-2	0
Cc1ccc(-c2csc(NC(=O)c3ccc(-c4ccccc4)cc3)n2)o1	40*	-10	9	-6	16	8
COc1ccc(C2c3[nH]c4ccccc4c3C[C@H]3C(=O)N(C4CCN(Cc5ccccc5)CC4)CC(=O)N23)c(OC)c1 (some centres not stated)	27*	-15	5	-4	6	-4
Cc1nnsc1C(=O)NC1CCCc2c1cnn2-c1ccc(C(C)(C)C)cc1 (configuration not stated)	10	-5	13	-13	28*	-2
O=S(=O)(NCCc1ccc(Cl)cc1)c1cccc2cccnc12	2	-2	1	-9	10	-2
Cc1cccc(N2CCN(C(=S)NCCc3ccccc3)CC2)c1C	6	-5	1	-4	6	1
CN(C)S(=O)(=O)c1cc(NC(=O)c2cc(=O)c3ccccc3o2)ccc1Cl	2	-3	18	-2	15	3
CCC1(CC)NC(=O)N(CC(=O)OCC(=O)Nc2cc(C)ccc2C)C1=O	-13	18*	1	0	1	-1
O=C(NCc1ccccc1Cl)C1CCCN(c2ncnc3c2nc2n3CCCCC2)C1 (configuration not stated)	2	0	2	-3	8	-5
COc1ccc(/C=C2\CN(Cc3ccccc3)C/C(=C\c3ccc(OC)c(O)c3)C2=O)cc1O	24	-18	24	-11	27*	2
CC(C(O)C12CC3CC(CC(C3)C1)C2)N1CCCCC1 (configuration not stated)	40*	-19	0	-1	6	-11
COc1ccc(NC(=O)CSc2ncnc3c2cnn3Cc2ccccc2)cc1	9	-5	1	1	-8	1
C[C@@H]1CN([C@@H](C)CO)C(=O)CCCn2nncc2CO[C@H]1CN(C)C(=O)Nc1cccc(Oc2ccccn2)c1	-16	2	1	-2	-7	0
COc1cccc(C(C(=O)NCc2ccccc2)N2CCN(CCN3CCOCC3)CC2)c1OC (configuration not stated)	-9	4	0	2	2	1
COc1ccc(-c2c[n+](CC(=O)N3c4ccccc4Sc4ccccc43)c3n2CCC3)cc1	53*	-69	0	-35	41*	-18
COc1ccccc1C(C)NCC(=O)NCc1ccc(C)cc1 (configuration not stated)	-2	0	1	2	2	-8
COc1ccc(-c2nnc3n(CCc4ccccc4)c(=O)c4ccccc4n23)c(OC)c1	-7	-4	5	-10	10	1
CCOC(=O)N1CCN(C(=O)CNC(=O)Cn2cnc3ccccc3c2=O)CC1	14	21*	0	8	3	-3
C[C@H]1CC[C@@]2(O[C@H](CCO)C[C@@H](O)[C@@H]2O)O1	7	6	0	5	3	1
O=[N+]([O-])c1ccc(NC(=S)NCCc2ccccc2)cc1	11	-19	11	-14	27*	-1
O=C(CNC(=O)C12CC3CC(CC(C3)C1)C2)OCc1ccc(F)cc1Cl	-4	-2	16	-25	9	3
SMILES	M4 antag	CHRM4 PAM	CHRM4 agonist	M5 PAM	CHRM5 antagonist	M5 ag
CC(C)NC1(C(N)=O)CCNCC1	-6	10	0	2	8	1
COc1cccc2cc(C(=O)NCc3ccccn3)c(=O)oc12	-1	22*	2	1	-2	-2
CNc1nc(NCc2cccc(OC)c2)c2sccc2n1	1	-7	11	-13	6	9
COc1cc(NC(=O)COC(=O)c2ccccc2F)cc(OC)c1	29*	3	1	4	1	-2
COc1ccc(C(CNC(=O)c2cccc(NS(=O)(=O)c3ccccc3)c2)N(C)C)cc1 (configuration not stated)	31*	-14	2	-7	14	-8
COc1ccc(/C=C2\SC(=S)N(CCCC(=O)N3CCN(C)CC3)C2=O)cc1	-9	-3	10	33*	11	6
S=c1[nH]nc(-c2ccncc2)n1/N=C/c1cn(-c2ccccc2)nc1-c1ccccc1	0	9	12	23*	5	17
Cn1c(=O)[nH]c(=O)c2c1nc(SCC(=O)O)n2CCOc1ccccc1	54*	-15	-1	-8	5	-6
COCCNC(=O)CSc1n[nH]c(=O)n1CCc1ccccc1	4	4	1	5	4	-3
Cc1ccc2nc(SCC(=O)O)nc(C)c2c1	-1	19*	1	4	-4	0
Cc1cccc(C)c1NC(=O)C(c1ccc(C#N)cc1)n1c(=O)c(-c2ccccc2)nc2ccccc21 (configuration not stated)	-3	23*	2	7	-7	1
CCc1ccc(NC(=O)CCCN2C(=O)C3CC=CCC3C2=O)cc1 (configuration not stated)	-13	4	2	-8	29*	-8
Cc1c(NC(=O)Nc2ccc(Cl)c(Cl)c2)c(=O)n(-c2ccccc2)n1C	10	0	12	-15	30*	0
CCC(=O)Nc1nc(NCc2ccccc2OC)n(-c2ccccc2)n1	1	7	1	-2	-3	-2
Cc1ccc(CNc2ncc(-c3ccc4c(c3)OCO4)n2C)cc1	28*	-28	0	-12	5	-7
N=c1c(S(=O)(=O)c2ccc(Cl)cc2)cc2c(=O)n3ccccc3nc2n1C1CCCC1	-1	-2	0	0	6	-4
Cc1ccnn1-c1ccc(C(=O)NCc2ccccc2CN2CCOCC2)cc1	2	-3	5	-3	11	5
COC(=O)c1c(C)[nH]c(C(=O)CN2C(=O)C3CC=CCC3C2=O)c1C (configuration not stated)	0	26*	3	3	3	4

Screening results from PubChem.
